Ten compounds from ChEMBL document CHEMBL3763022, “Potent dual inhibitors of Plasmodium falciparum M1 and M17 aminopeptidases through optimization of S1 pocket interactions” (Eur J Med Chem, 2016) can be followed below.

The subject of one data set is Plasmodium falciparum. Description: Antiparasitic activity against Plasmodium falciparum Dd2 assessed as growth inhibition after 72 hrs by DAPI staining-based confocal image analysis. The format is functional, organism-based. The settings on record: Dd2, 72 h. The method, boiled down:
(§1)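 Sorbitol-synchronised ring-stage parasites in human O+ erythrocytes at 2% parasitaemia, 0.3% haematocrit, incubated 72 h at 37 °C (5% CO2) with three-step log serial dilutions from 20 μM top, 0.4% DMSO final. Staining with DAPI/saponin/Triton X/EDTA in PBS, confocal imaging, parasite count.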
Take `CC(C)(C)C(=O)NC(C(=O)NO)c1ccc(-c2c(F)cccc2F)cc1` (configuration not stated): the IC50 is 0.251 µM.
Take `CC(C)(C)C(=O)NC(C(=O)NO)c1ccc(F)cc1` (configuration not stated): the IC50 worked out at 2.01 µM.
For the compound `CC(C)(C)C(=O)NC(C(=O)NO)c1ccc(-c2c(F)cc(F)cc2F)cc1` (configuration not stated), the IC50 was determined as 0.267 µM.
On the same count and under the same terms, to `C[C@H]1[C@H](OC(=O)CCC(=O)O)O[C@@H]2O[C@@]3(C)CC[C@H]4[C@H](C)CC[C@@H]1[C@@]24OO3` [ARTESUNATE] belongs 0.0013 µM.

The next data set has as its system Plasmodium falciparum. The data set can be described thus: Antiparasitic activity against Plasmodium falciparum 3D7 assessed as growth inhibition after 72 hrs by DAPI staining-based confocal image analysis. It counts as functional, organism-based. The settings on record: 3D7, 72 h. The method, boiled down: as §1
`CC(C)(C)OC(=O)NC(C(=O)NO)c1ccc(-c2ccccc2F)cc1` (configuration not stated): the IC50 worked out at 0.633 µM.
As to `CC(C)(C)OC(=O)NC(C(=O)NO)c1ccc(-c2cccc(/C(N)=N\O)c2)cc1` (configuration not stated), the IC50 amounted to 0.679 µM.
For `CC(C)(C)OC(=O)NC(C(=O)NO)c1ccc(-c2ccc(/C(N)=N/O)cc2)cc1` (configuration not stated), the 50% inhibitory concentration (IC50) amounted to 0.334 µM.
In the case of `CC(C)(C)OC(=O)NC(C(=O)NO)c1ccc(Br)cc1` (configuration not stated), the IC50 was found to be 0.293 µM.
`Cn1cc(-c2ccc(C(NC(=O)OC(C)(C)C)C(=O)NO)cc2)cn1` (configuration not stated): the IC50 was 0.978 µM.
As for `CC(C)(C)C(=O)NC(C(=O)NO)c1ccc(-c2c(F)cccc2F)cc1` (configuration not stated), the half-maximal inhibitory concentration (IC50) amounted to 0.142 µM.
On to `CC(C)(C)C(=O)NC(C(=O)NO)c1ccc(F)cc1` (configuration not stated), for which the IC50 amounted to 1.53 µM.
The same measure, in the same setting: to `CC(C)(C)C(=O)NC(C(=O)NO)c1ccc(-c2c(F)cc(F)cc2F)cc1` (configuration not stated) belongs 0.125 µM.

The next data set has as its system Plasmodium falciparum. The data set can be described thus: Antiparasitic activity against chloroquine/quinine/pyrimethamine/sulfadoxine/NITD609-resistant Plasmodium falciparum Dd2 clone 2 assessed as growth inhibition after 72 hrs by DAPI staining-based confocal image analysis. The settings on record: Dd2, 72 h. The format is functional, organism-based. The gist of the method: as §1
In the case of `CC(C)(C)C(=O)NC(C(=O)NO)c1ccc(-c2c(F)cccc2F)cc1` (configuration not stated), the IC50 was determined as 0.246 µM.
For `CC(C)(C)C(=O)NC(C(=O)NO)c1ccc(F)cc1` (configuration not stated), the IC50 was 2.09 µM.
Consider `CC(C)(C)C(=O)NC(C(=O)NO)c1ccc(-c2c(F)cc(F)cc2F)cc1` (configuration not stated), for which the IC50 worked out at 0.45 µM.
Turning to `C[C@H]1[C@H](OC(=O)CCC(=O)O)O[C@@H]2O[C@@]3(C)CC[C@H]4[C@H](C)CC[C@@H]1[C@@]24OO3` [ARTESUNATE], the half-maximal inhibitory concentration (IC50) was determined as 0.0009 µM.

Tested on in the next data set: not listed separately
Description: Inhibition of recombinant Plasmodium falciparum M1 aminopeptidase using H-Leu-NHMec as substrate preincubated for 10 mins followed by addition of substrate by spectrofluorimetric analysis.
Details: not given
The method, boiled down: (§2)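 E. coli-expressed enzymes, purified by Ni-NTA and size exclusion. Preincubation 10 min at 37°C with inhibitor: M1 in 100 mM Tris pH 8.0; M17 in 50 mM Tris pH 8.0, 2 mM CoCl2. Substrate H-Leu-NHMec kept below Km. Fluorescence ex 355/em 460 nm followed to steady-state velocity. Inhibitor range 500pM–500 μM. Ki from Dixon plots (1/V vs [I]).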
Take `CC(C)(C)OC(=O)NC(C(=O)NO)c1ccc(-c2ccncc2)cc1` (configuration not stated): the Ki was determined as 0.91 µM.
On the same count and under the same terms, to `CC(C)(C)OC(=O)NC(C(=O)NO)c1ccc(-c2ccccc2F)cc1` (configuration not stated) belongs 0.95 µM; to `CC(C)(C)OC(=O)NC(C(=O)NO)c1ccc(-c2cccc(/C(N)=N\O)c2)cc1` (configuration not stated), 1.1 µM.
On the same count and under the same terms, to `CC(C)(C)OC(=O)NC(C(=O)NO)c1ccc(-c2ccc(/C(N)=N/O)cc2)cc1` (configuration not stated) belongs 0.4 µM; to `CC(C)(C)OC(=O)NC(C(=O)NO)c1ccc(Br)cc1` (configuration not stated), 0.027 µM; to `Cn1cc(-c2ccc(C(NC(=O)OC(C)(C)C)C(=O)NO)cc2)cn1` (configuration not stated), 1.9 µM.
As to `CC(C)(C)C(=O)NC(C(=O)NO)c1ccc(-c2c(F)cccc2F)cc1` (configuration not stated), the Ki worked out at 4.8 µM.
The same measure, in the same setting: for `CC(C)(C)C(=O)NC(C(=O)NO)c1ccc(F)cc1` (configuration not stated) the value was 4 µM; for `CC(C)(C)C(=O)NC(C(=O)NO)c1ccc(-c2c(F)cc(F)cc2F)cc1` (configuration not stated), 5.9 µM.

For a further data set, the system named is HEK293. The data set can be described thus: Cytotoxicity against HEK293 cells assessed as cell viability after 72 hrs by resazurin assay. The format is cell-based. The settings on record: human, hek293, 72 h. The method, boiled down:
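HEK293 cells in DMEM with 10% FCS, seeded at 2000 cells/well and left to adhere overnight. Compound dose response with top final 40 μM, 0.4% DMSO. Exposure 72 h at 37 °C, 5% CO2. Medium then replaced by 44 μM resazurin in serum-free DMEM for 4-6 h. Fluorescence read at ex/em 530/595 nm.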
For the compound `CC(C)(C)OC(=O)NC(C(=O)NO)c1ccc(-c2ccccc2F)cc1` (configuration not stated), the Activity entry is “Non-toxic”.
For the compound `CC(C)(C)OC(=O)NC(C(=O)NO)c1ccc(-c2cccc(/C(N)=N\O)c2)cc1` (configuration not stated), the Activity result is on record as “Non-toxic”.
Turning to `CC(C)(C)OC(=O)NC(C(=O)NO)c1ccc(-c2ccc(/C(N)=N/O)cc2)cc1` (configuration not stated), the Activity entry is recorded as “Non-toxic”.
For `CC(C)(C)OC(=O)NC(C(=O)NO)c1ccc(Br)cc1` (configuration not stated), the Activity entry was “Non-toxic”.
In the case of `Cn1cc(-c2ccc(C(NC(=O)OC(C)(C)C)C(=O)NO)cc2)cn1` (configuration not stated), the Activity entry is on record as “Non-toxic”.
With `CC(C)(C)C(=O)NC(C(=O)NO)c1ccc(-c2c(F)cccc2F)cc1` (configuration not stated), the Activity entry was “Non-toxic”.
Consider `CC(C)(C)C(=O)NC(C(=O)NO)c1ccc(F)cc1` (configuration not stated), for which the Activity result is “Non-toxic”.
For the compound `CC(C)(C)C(=O)NC(C(=O)NO)c1ccc(-c2c(F)cc(F)cc2F)cc1` (configuration not stated), the Activity result is given as “Non-toxic”.

Tested on in the next data set: not listed separately
Description: Inhibition of recombinant Plasmodium falciparum M17 aminopeptidase using H-Leu-NHMec as substrate preincubated for 10 mins followed by addition of substrate by spectrofluorimetric analysis.
Details: not given
The gist of the method: as §2
`CC(C)(C)OC(=O)NC(C(=O)NO)c1ccc(-c2ccncc2)cc1` (configuration not stated): the Ki stood at 0.54 µM.
Regarding `CC(C)(C)OC(=O)NC(C(=O)NO)c1ccc(-c2ccccc2F)cc1` (configuration not stated), the Ki came to 0.041 µM.
As for `CC(C)(C)OC(=O)NC(C(=O)NO)c1ccc(-c2cccc(/C(N)=N\O)c2)cc1` (configuration not stated), the inhibition constant (Ki) amounted to 0.14 µM.
For `CC(C)(C)OC(=O)NC(C(=O)NO)c1ccc(-c2ccc(/C(N)=N/O)cc2)cc1` (configuration not stated), the Ki is 0.018 µM.
On the same count and under the same terms, for `CC(C)(C)OC(=O)NC(C(=O)NO)c1ccc(Br)cc1` (configuration not stated) the value was 0.08 µM.
Take `Cn1cc(-c2ccc(C(NC(=O)OC(C)(C)C)C(=O)NO)cc2)cn1` (configuration not stated): the Ki is 0.056 µM.
`CC(C)(C)C(=O)NC(C(=O)NO)c1ccc(-c2c(F)cccc2F)cc1` (configuration not stated): the Ki amounted to 0.013 µM.
Turning to `CC(C)(C)C(=O)NC(C(=O)NO)c1ccc(F)cc1` (configuration not stated), the Ki amounted to 0.029 µM.
For `CC(C)(C)C(=O)NC(C(=O)NO)c1ccc(-c2c(F)cc(F)cc2F)cc1` (configuration not stated), the Ki turned out to be 0.0025 µM.

As a reminder, the IC50 is the midpoint of a concentration-inhibition curve. What is called Ki is the dissociation constant of the complex between target and ligand, obtained from inhibition or displacement.
